Results published in ChEMBL document CHEMBL4014335, “Activation of Phenyl 4-(2-Oxo-3-alkylimidazolidin-1-yl)benzenesulfonates Prodrugs by CYP1A1 as New Antimitotics Targeting Breast Cancer Cells” (J Med Chem, 2017).
Active and inactive are the calls of the source. The calls are words filed in the database; no cut-off is given here.

Tests used:
[1] = system: MCF7; experiment: Cell cycle arrest in human MCF7 cells assessed as accumulation at G0/G1 phase at 8 nM after 24 hrs by DAPI-staining based FACS analysis (reference value: 65.5%); type: functional
[2] = species on record: Homo sapiens; experiment: Destabilization of microtubule network in human MCF7 cells at 8 nM after 24 hrs by fluorescence microscopic analysis; type: cell-based
[3] = system: MCF7; experiment: Cell cycle arrest in human MCF7 cells assessed as accumulation at subG1 phase at 8 nM after 24 hrs by DAPI-staining based FACS analysis (reference value: 1.4%); type: functional
[4] = system: MDA-MB-231; experiment: Cell cycle arrest in human MDA-MB-231 cells assessed as accumulation at subG1 phase at 8 nM after 24 hrs by DAPI-staining based FACS analysis (reference value: 4.1%); type: functional
[5] = species on record: Homo sapiens; experiment: Destabilization of microtubule network in human MDA-MB-468 cells at 8 nM after 24 hrs by fluorescence microscopic analysis; type: cell-based
[6] = system: MDA-MB-468; experiment: Cell cycle arrest in human MDA-MB-468 cells assessed as accumulation at S phase at 8 nM after 24 hrs by DAPI-staining based FACS analysis (reference value: 17%); type: functional
[7] = species on record: Homo sapiens; experiment: Destabilization of microtubule network in human MDA-MB-231 cells at 8 nM after 24 hrs by fluorescence microscopic analysis; type: cell-based
[8] = system: MDA-MB-468; experiment: Cytotoxicity against human MDA-MB-468 cells after 72 hrs in presence of CYP1A1 inhibitor alpha-naphthoflavone by SRB assay; type: functional, cell-based
Summary of the method: (§1)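 MDA-MB-468 cells co-incubated for 72 h with drug plus a subtoxic concentration of a CYP inhibitor. Viability read by SRB assay: TCA fixation, sulforhodamine B staining, absorbance at 530-565 nm.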

[9] = system: MDA-MB-231; experiment: Cell cycle arrest in human MDA-MB-231 cells assessed as accumulation at subG1 phase at 50 nM after 24 hrs by DAPI-staining based FACS analysis (reference value: 4.1%); type: functional
[10] = system: M21; experiment: Antiproliferative activity against human M21 cells after 48 hrs by SRB assay; type: functional, cell-based; conditions: M21, 48 h
Summary of the method: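 SRB assay run as in the NCI screen with slight modifications. Seeding: HT-29 5.0 x 10^3, M21 3.5 x 10^3, MCF7 7.5 x 10^3 cells; cells preincubated 24 h. Drug in DMSO added at 0.75 to 1.0 x 10^5 nM for 48 h. TCA fixation, sulforhodamine B staining, absorbance 530-565 nm. At least two experiments in triplicate; runs accepted only when relative SD < 10%.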

[11] = system: MDA-MB-231; experiment: Cell cycle arrest in human MDA-MB-231 cells assessed as accumulation at G2/M phase at 50 nM after 24 hrs by DAPI-staining based FACS analysis (reference value: 15.5%); type: functional
[12] = system: CYP1A1 mRNA; experiment: Upregulation of CYP1A1 mRNA expression in human MCF7 cells at 10 nM after 18 hrs by quantitative PCR analysis relative to control; type: ADME, cell-based; conditions: read-out: FC
Summary of the method: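 MCF7 cells exposed to 10 nM drug for 18 and 24 h. RNA extracted with TriReagent, reverse-transcribed with M-MuLV, random hexamers and oligo(dT). 4 ng cDNA run in quadruplicate with SYBR Green, 40 cycles at 95 °C/60 °C. Relative expression by the 2^-ΔΔCt method, normalized to ACTB and B2M.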

[13] = molecular target: T1, Cytochrome P450 1A1 (Homo sapiens, UniProt P04798); experiment: Prodrug activation assessed as human supersomes CYP1A1-mediated 3,4,5-trimethoxyphenyl 4-(2-oxoimidazolidin-1-yl)benzenesulfonate formation after 4 hrs by HPLC-MS analysis; type: ADME; conditions: recombinant enzyme
T1 sequence (P04798 whole entry): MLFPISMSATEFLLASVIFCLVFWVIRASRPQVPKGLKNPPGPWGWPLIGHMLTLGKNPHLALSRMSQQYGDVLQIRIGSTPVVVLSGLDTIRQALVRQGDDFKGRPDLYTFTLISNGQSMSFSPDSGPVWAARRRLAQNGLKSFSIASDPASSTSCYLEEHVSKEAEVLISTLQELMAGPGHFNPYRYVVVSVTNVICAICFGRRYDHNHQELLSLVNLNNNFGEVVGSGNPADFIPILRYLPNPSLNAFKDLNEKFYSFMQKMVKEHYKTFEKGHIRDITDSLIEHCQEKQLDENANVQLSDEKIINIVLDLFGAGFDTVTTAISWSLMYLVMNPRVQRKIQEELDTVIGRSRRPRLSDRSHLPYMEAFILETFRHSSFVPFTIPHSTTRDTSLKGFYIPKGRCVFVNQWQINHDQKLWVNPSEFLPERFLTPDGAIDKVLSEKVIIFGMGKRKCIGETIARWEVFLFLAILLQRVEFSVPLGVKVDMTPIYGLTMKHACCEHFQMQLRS

[14] = system: MDA-MB-468; experiment: Cell cycle arrest in human MDA-MB-468 cells assessed as accumulation at G0/G1 phase at 50 nM after 24 hrs by DAPI-staining based FACS analysis (reference value: 63.3%); type: functional
[15] = system: MDA-MB-468; experiment: Cell cycle arrest in human MDA-MB-468 cells assessed as accumulation at G2/M phase at 50 nM after 24 hrs by DAPI-staining based FACS analysis (reference value: 19.5%); type: functional
[16] = system: MDA-MB-468; experiment: Cytotoxicity against human MDA-MB-468 cells after 72 hrs in presence of CYP inhibitor curcumin by SRB assay; type: functional, cell-based; summary of the method: as §1

| Structure (SMILES) | Activity [1] [%] | Activity [2] | Activity [3] [%] | Activity [4] [%] | Activity [5] | Activity [6] [%] | Activity [7] | Activity [8] | Activity [9] [%] | IC50 [10] [µM] | Activity [11] [%] | fold induction at 18 h, 0.01 µM [12] | Drug metabolism [13] | Activity [14] [%] | Activity [15] [%] | Activity [16] |
| --- | --- | --- | --- | --- | --- | --- | --- | --- | --- | --- | --- | --- | --- | --- | --- | --- |
| COc1cc(OS(=O)(=O)c2ccc(N3CCNC3=O)cc2)cc(OC)c1OC | 9.6 | Active | 35.6 | 6.9 | Active | 13.3 | inactive | – | – | – | – | – | – | – | – | – |
| CCCCN1CCN(c2ccc(S(=O)(=O)Oc3cc(OC)c(OC)c(OC)c3)cc2)C1=O | – | – | – | – | – | – | – | inactive | 2.1 | 3.8 | 15.6 | 2 | Metabolite_Detected | 13.2 | 70.5 | Active |
